Reference: the EternaBench riboswitch data

Tested on: MS2 coat protein
Experiment: apparent Kd, MS2 coat protein; higher = weaker binding; RNA-MaP array; FMN 200 µM where present
Summary of the method: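 Two titrations, one without ligand and one with constant ligand, were run with SNAP-549-labelled MS2 coat protein from 0.7 or 1.5 nM, doubling to 3 µM. The targets were designs transcribed by stalled E. coli RNA polymerase on Illumina sequencing-chip clusters, in 100 mM Tris-HCl pH 7.5, 80 mM KCl, 4 mM MgCl2, BSA, DTT, yeast tRNA and Tween-20. The apparent Kd is the median of filtered per-cluster binding-curve fits, with green signal normalised to red-channel RNA signal and control-cluster median Fmax.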

[1] = designed as: OFF switch for flavin mononucleotide, no ligand
[2] = ligand present: flavin mononucleotide, designed as: OFF switch for flavin mononucleotide
[3] = designed as: ON switch for flavin mononucleotide, no ligand
[4] = ligand present: flavin mononucleotide, designed as: ON switch for flavin mononucleotide

Sequence	apparent Kd [1] [nM]	apparent Kd [2] [nM]	apparent Kd [3] [nM]	apparent Kd [4] [nM]
UUUUAACAUGAGGAUCACCCAUGUGAGGAUAUCGAAAUUUAUAUUUAUAUUUAUAUUUCGAGAAGGCACAUUUU	176	156	–	–
GCUACGCCUGACAUGAGGAUCACCCAUGUUAGAUUGUUAUGUCAGGAUAUAGUCUAGAAACUAGACUAGAAGGGAUGUGUAGCU	–	–	872	112
AAAAAACAUGAGGAUCACCCAUGUCAGGAUAUCUGUAUUCAAUCCUCGGAUUGAAUACAGAGAAGGGACAAAAA	37.8	54.6	–	–
UUAAUGUGAGGAUAUCAAGUGUGAUAGAGUAAUGGUAAAUAUGAGAAGGCACAUGAGGAUCACCCAUGUUCUUC	15.7	17.4	–	–
UACCCACAUGGGUAGUGGCAGCGUGAGGAUAUGGGUUGGAUACAUGAGGAUCACCCAUGUUCCUCCUAGAAGGCACUUGUAACC	–	–	138	24.8
AGUAACAGAGGAUAUACUAUUUUAUGUGUUUAUUGUUUUGAACAUGAGGAUCACCCAUGUAGAAGGCUGAAUAA	24.4	28	–	–
AUGCUUCACACAGGAUAUACAUGAGGAUCACCCAUGUGUGGGCGGUAGCUCGAAAGAGCUACCGGGUAGAAGGGUGUGAAGCAU	27.1	132	–	–
GGAGGACAUGAGGAUCACCCAUGUGGAUGGGCGCUAGGAUAUGCGAGAGGAUGGAGAGAAGCAGAAGGAGUGGGUU	–	–	150	107
CUACCGCGUGUGAGGAUAUUAUCACGUUACGGCGCUAAGAAGGUACAUGAGGAUCACCCAUGUCUCAACGGGUG	447	546	–	–
GGGAUGCUAGGAUAUACAUCGGGCUCCAGGAUGUUCCGGGAACAUGAGGAUCACCCAUGUAGAAGGAGCGUAUG	80.4	50.6	–	–
ACAAAUGGAGGAUAUACAUGAGGAUCACCCAUGUUUAUCCUACAUAUGUGAUCCUCAUGUAGAAGGCCAUAUGA	11	10.6	–	–
AAAAAAAAAAGCUAGGAUAUCCAAAAAAAAACAUGAGGAUCACCCAUGUAAAAAAAAAAAAAAUGGGAGAAGGAGCAAAAAAAAAA	–	–	52.4	26.9
AUACUUAAUGAAGGAUAUCUCAGCAUAAACCUGAGAGAAGGUCAUUAUUACAUGAGGAUCACCCAUGUUGUAGUUAAUGGGUAA	352	341	–	–
UUUUAACAUGAGGAUCACCCAUGUGAGGAUAUCGAAAUUUAUAUUAAUAUUAUUUUUACGAGAAGGCACAUUUU	90.3	95.4	–	–
UUAGAGGAUUAAGGAUAUGCAGAGAGAUCAUGCGCGUCGCGCACAUGAGGAUCACCCAUGUAAGAGCAGAAGGUAACUAUGAUC	19.9	18.4	–	–
GUAGCAUACCGAGGAUAUUCAGGGCGUGGUUAAACAUGAGGAUCACCCAUGUGGCGAAAGCCUAGGGAGAAGGCGGAAUGCUAC	–	–	28.7	22.5
AUCAGCUCGUCAGGAUAUACGUCACUGCGUCAGCAGUGUCGUAAGAUCACAUGAGGAUCACCCAUGUAGAAGGGACGAGCUGAU	5.31	5.49	–	–
CUUUUGUGAGGAUAUUAGUAGUAAAAAAAUAAAAUUACUACUGAGAAGGCACAUGAGGAUCACCCAUGUUCCUU	14.8	39	–	–
ACCAUGUAAGGAUAUGCGCGGCCCUAAAUCAAUGAGCAAGCGCAGAAGGUACAUGAGGAUCACCCAUGUCACCG	16.6	51.4	–	–
GUGCUCGUGUGAGGAUAUGCUUCCGUUUCGGCUGCAGAAGGUACUAUUAUACAUGAGGAUCACCCAUGUCUCUUUUCUUCGGUG	–	–	33.1	33.7
AUCAGCUCGUCAGGAUAUACGUCAUUGCGUCAGCAGUGUGGUAAGAUCACAUGAGGAUCACCCAUGUAGAAGGGACGAGCUGAU	13.9	286	–	–

Sequence	apparent Kd [1] [nM]	apparent Kd [2] [nM]	apparent Kd [3] [nM]	apparent Kd [4] [nM]
CUUGUUUAUGUGAGGAUAUACUGUUAGUAAUGUUUGUAGAAGGUACAUGAGGAUCACCCAUGUUUAUUUCCUUU	14.2	13.1	–	–
UUUUUCUGUGUGAGGAUAUACUUUGUUUGGUCGUUGUAGAAGGCACAUGAGGAUCACCCAUGUAGUUUGUUGUG	23.9	33.1	–	–
UCGUAUAAGGGCAUUACACAUGAGGAUCACCCAUGUACGUUAGAGGAUAUGCAUUUCAGUCGAACGUAGAAGGCUAGAGAAGGG	117	100	–	–
AUCGACAGUGUCAGGAUAUCUCACCCGAGUGGGCGAGAGAAGGGACAUGAGGAUCACCCAUGUGCGUUCUCUAA	27.5	174	–	–
ACAUGUACAGAGGAUAUGCGCCUUGGCAACGGUGUAGAAGGCUGAACAUGAGGAUCACCCAUGUGCAAUCCAGC	28.4	146	–	–
ACAUGAGGAUCACCCAUGUUUUUCGGGUACUCUUUUUACAGCAAGGAUAUGCAUUAUUUAUGUACGCAGAAGGUGCUUUACGUC	77	138	–	–
AUGCUAGUGUGAGGAUAUUAUUGACAUGAGGAUCACCCAUGUGUGAGUCCAACAUGAGCUACAGUUAAGAAGGUACAUUAGCAU	45.5	38.1	–	–
GCCAGGGAUUCAGGAUAUAUUAGCCGAGGCCGCGUAGAAGGGAAAUCCUGACAUGAGGAUCACCCAUGUCGACCCGCCUUCCUA	–	–	46.7	45.6
CCGCUAAAUGGAGGAUAUGGAGCCUUAUUGGCUCCAGAAGGUCAAAACAUGAGGAUCACCCAUGUGCGGCGGUCUAAUGACCGA	–	–	186	50.2
CACUGCAAUGUAGGAUAUCGACUGGAUAACAGUCGAGAAGGACAUGAGGAUCACCCAUGUAAUCCUAAUAAUAAAUAAGCAGUG	12.1	17.8	–	–
CAGCUACCCAGUAUGGGUAUUUUUACAGAAGGCCAGGCACAUGAGGAUCACCCAUGUCAAGUUAUGGAGGAUAUGUUAGUGUAU	–	–	8.25	4.76
GGUGGACAUGAGGAUCACCCAUGUGAGGAUAUCGGCUGGUACGUGUUGGCUGGCAUCUCGAGAAGGCACAUAGG	166	49.3	–	–
AUGUGGUGCGUAGGAUAUCAUUAAAGAAAACCCUGAGAAGGACGUGAGGACAUGAGGAUCACCCAUGUGGAUCACCCAUGUCAA	316	278	–	–
AACAAUAAGGAGGAUAUCGUAUCGGAAACGAUACGAGAAGGCUUAACAUGAGGAUCACCCAUGUUCCUCAAUAA	31.6	60	–	–
UUAUUGUGAGGAUAUCCAAUAUAUGACAUGAGGAUCACCCAUGUUUCCACUCGUACCUCCGGAGAAGGCACAUUUU	30.8	21.7	–	–
UCAUAAUAGAUCCUAUUUAUCUACAUGAGGAUCACCCAUGUGCAGGAUAUGCUAAAAUUAAAAUAGCAGAAGGGCAAUAUCAGC	109	365	–	–
UUUGCAUUCCGAGGAUAUUCAUAUAAUAACUACACAUGAGGAUCACCCAUGUGGCGAUAGCCUAGGGAGAAGGCGGUUUGCUUU	–	–	22.8	21.3
UUUUCAUCAUCAGGAUAUUAACGUGGGCUACUUUAAGAAGGGAUAGUGGGAGAGCACGUGAAACAUGAGGAUCACCCAUGUUGU	–	–	12.2	9.73
GGUCUUCAAGUCAGGAUAUCGUCUAAUAGAUAUAACGAGAAGGGACAUGAGGAUCACCCAUGUCGUCUCAUCAG	23.6	69.1	–	–
CCGGAAAUGGAGGAUAUAGGAGUCGAUAGACACCUAGAAGGUCAGACAUGAGGAUCACCCAUGUGUCCUACCGG	17.2	21.8	–	–
CGUGGCCGAGGAUAUACGGACGUGUCGCCGGGUGUCGUGGGACAUGAGGAUCACCCAUGUAGAAGGUGGUUGUC	53.5	39	–	–
